BB579 growth dn = growth inhibitors of yeast BB579 in restrictive medium, primary screen, yeast lifespan-shortening project, S. cerevisiae | OD615, 48 h | inhibition, % at 10 µM | hit rate 0.51% among 140,000;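 active = inhibition above a set limit, 3 SD over the mean compound inhibition, cut at about 44% in these data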
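Assay system: S. cerevisiae DeaD strain BB579 yeast. Medium: CSMM-D restrictive synthetic medium containing dextrose (glucose). Times: 4 h cell preincubation, 48 h compound exposure, 30 °C humidified. Signal: OD615 turbidity measurement. Benchmarks: positive control amphotericin B 10 µg/mL.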
TNAP act hi DEA = TNAP activators at high phosphate acceptor level, primary screen, biochemical, luminescence, uHTS; purified TNAP, CDP-star luminescence, 1 M DEA, 30 min; active compounds read high; 0 = EDTA background, 1 = DMSO-only activity; 200,000 tested, under 10 active; Alkaline phosphatase, tissue-nonspecific isozyme (Homo sapiens), P05186; AID 1136, 2008; activation factor at 20 µM;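 active = activation factor at least 2 at 20 µM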
Target sequence (P05186 whole entry, looked up): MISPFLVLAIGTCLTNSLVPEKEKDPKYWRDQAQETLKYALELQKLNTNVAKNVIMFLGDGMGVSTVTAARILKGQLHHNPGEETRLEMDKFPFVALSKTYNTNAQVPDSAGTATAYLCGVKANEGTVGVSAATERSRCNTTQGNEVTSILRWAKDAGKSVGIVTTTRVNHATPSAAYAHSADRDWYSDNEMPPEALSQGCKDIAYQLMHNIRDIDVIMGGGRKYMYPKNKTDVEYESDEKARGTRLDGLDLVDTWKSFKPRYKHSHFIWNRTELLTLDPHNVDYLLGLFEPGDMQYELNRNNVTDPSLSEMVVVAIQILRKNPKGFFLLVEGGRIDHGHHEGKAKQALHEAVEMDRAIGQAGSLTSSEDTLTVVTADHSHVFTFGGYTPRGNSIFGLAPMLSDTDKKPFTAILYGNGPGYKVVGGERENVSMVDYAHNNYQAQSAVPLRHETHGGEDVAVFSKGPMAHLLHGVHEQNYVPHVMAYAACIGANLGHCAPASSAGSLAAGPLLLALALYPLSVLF
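system = human TNAP | amount = enzyme diluted 1/800 final | reagent = 100 µM CDP-star substrate | signal = luminescent substrate turnover signal | dosing = one dose, 20 µM | benchmarks = EDTA negative control, DMSO positive control | measure = activation factor | timing = 30 min reaction, room temperature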
TNAP inh hi DEA = human TNAP enzyme inhibitors, primary screen, biochemical, luminescent, high phosphate acceptor level, uHTS; Alkaline phosphatase, tissue-nonspecific isozyme (Homo sapiens), P05186; purified TNAP, CDP-star luminescence, 1 M DEA; inhibition, % at 20 µM; hit rate 0.03% among 200,000; AID 1135, 2008;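 active = over 50% inhibition of tissue-nonspecific alkaline phosphatase at 20 µM in the single-dose screen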;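 also: plate controls were DMSO wells for no effect and EDTA-quenched wells as full inhibition for full effect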
TNAP inh no acc = human TNAP enzyme inhibitors, primary screen, biochemical, luminescent, no phosphate acceptor, uHTS. purified TNAP, CDP-star luminescence, 30 min. inhibition, % at 20 µM. Alkaline phosphatase, tissue-nonspecific isozyme (Homo sapiens), P05186. hit rate 0.26% among 200,000;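 active = tissue-nonspecific alkaline phosphatase inhibition above about 50% at 20 µM in the single-dose screen, limit read from the data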;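 also: 0% = DMSO negative control and 100% = EDTA positive control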
Yeast life ext = compounds extending yeast replicative lifespan, primary screen, S. cerevisiae, OD615 | inhibition of the nicotinamide effect, % at 10 µM | AID 775, 2007 | S. cerevisiae growth with nicotinamide; deaD strain in restrictive glucose medium | hit rate 0.68% among 130,000;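 active = inhibition above a set limit, placed 3 SD over the median of all compounds, cut at about 26% in these data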;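 also: 0% = nicotinamide-treated wells and 100% = cells grown without nicotinamide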
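Measured by: optical density (absorbance) at 615 nm; System: modified budding yeast, DeaD strain; Medium: restrictive CSMM-D dextrose medium; Timing: 4 h preincubation then 48 h treatment at 30 °C.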
RAM network inh = inhibitors of the yeast RAM network, primary screen, dse1pr::URA3 reporter, 5-FOA selection. S. cerevisiae dse1pr::URA3 reporter, 5-FOA growth OD615, 2 d; analog-sensitive cbk1-as2 kinase mutant strain. inhibition, % at 50 µM. hit rate 1.8% among 190,000;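 active = inhibition above a set limit, 3 SD over mean compound inhibition, cut at about 8.4% in these data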;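 also: 0% = DMSO-only wells with no growth and 100% = 10 µM 1-NA-PP1 full growth; inhibition rescues growth on 5-FOA so higher OD means more RAM inhibition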
Numbers without * were called inactive; · = no result given. Most compounds without a hit are left out; they make up all but 2.8% or so of the library.

SMILES	BB579 growth dn	TNAP act hi DEA	TNAP inh hi DEA	TNAP inh no acc	Yeast life ext	RAM network inh
Cc1ccc(S(=O)(=O)CCSc2nc(C)cc(C(F)(F)F)c2C#N)cc1	-7.1	1	0.2	0.4	·	10.2*
Cc1ccc(S(=O)(=O)N2CCCCC2)cc1NC(=O)CSc1nccn1C	·	1	-2.4	1.8	·	-0.1
COc1ccccc1CC(=O)Nc1cc2oc3ccccc3c2cc1OC	-26.1	1	-2.8	-7.1	-11.2	4.6
CON(C)c1nc(OCCNC(=O)OCc2ccc(Cl)cc2Cl)nc(N(C)C)n1	-20.0	1	-3.6	-11.8	-4.0	0.8
O=C(/C=C/c1cccc(Cl)c1)Nc1ncccn1	-21.9	1	-4.3	-10.7	-8.5	-1.5
CCC(CC)C(=O)Nc1c(C)n(C)n(-c2ccccc2)c1=O	-4.9	1	-1.7	-2.5	57.1*	1.8
C=CCc1c(C)c(C#N)c2nc3ccccc3n2c1NCCN(C)C	56.6*	1.1	-6.6	-13.2	-1.1	2.5
Cc1nc2nc(C)c(CCC(=O)N3CCOCC3)c(C)n2n1	-24.4	1	-3.6	-0.8	-12.7	2.8
O=C(N/N=C/c1ccc(O)c(O)c1)c1cccc(S(=O)(=O)N2CCCCC2)c1	·	0.8	18.5	78.2*	·	-0.1
O=c1[nH][nH]cc1C=Nc1ccccc1O	50.3*	1	-1.2	-164.2	-14.0	2.1
CC1CCN(C(=O)COC(=O)c2n[nH]c3ccccc23)CC1	-7.9	1	-0.3	58.3*	-11.3	1.6
Cc1ccc(S(=O)(=O)Nc2ccccc2/C=N/c2nc3ccccc3n2C)cc1	-34.6	1	-2.5	15.5	31.0*	0.2
CCOc1ccc(NS(=O)(=O)c2ccc3[nH]cc(C(=O)NCC4CCCO4)c(=O)c3c2)cc1 (stereo unspecified)	-37.6	1.1	-6.1	-13.4	-15.2	9.3*
CCC1CCCCN1C(=O)COC(=O)c1n[nH]c2ccccc12 (stereo unspecified)	-41.0	1	-1.7	56.4*	1.0	-0.1
O=C(CNS(=O)(=O)c1cccc(Cl)c1)OCc1csc(-c2ccccc2)n1	-33.1	1	-4.5	3.4	-7.2	6.4
Cc1nnc(NC(=O)CSc2ncn(-c3ccccc3)n2)s1	·	1	-0.8	-9.5	·	2.0
O=S(=O)(c1ccc(F)cc1)N(CCO)CC(O)Cn1c2ccccc2c2ccccc21 (stereo unspecified)	8.5	1.1	-6.0	-1.1	-4.1	8.7*
O=C(CSc1c(Cl)cccc1Cl)N1CCC(c2nc3ccccc3s2)CC1	-59.4	1	-1.8	-6.8	-2.3	9.4*
COc1ccc(C2=NN(c3ccccc3)C(c3cn(CCC(=O)O)nc3-c3ccccc3)C2)cc1 (stereo unspecified)	·	1.1	-6.2	-16.1	·	4.1
O=C(CCC(=O)Nc1cccc(Cl)c1)N/N=C/c1cc([N+](=O)[O-])ccc1O	·	0.9	10.4	79.5*	·	2.4
COc1ccc(CN(C(=O)CSc2nnc(-c3c[nH]c4ccccc34)o2)c2ccc(F)cc2)cc1OC	-32.8	1.1	-10.9	-17.0	·	9.9*
O=C(Nc1c2c(nc3ccccc13)CCCC2)c1cccc([N+](=O)[O-])c1	-48.5	1	1.1	-13.5	20.7	1.9
CCOC(=O)c1cc(-c2ccc3c(c2)OCCO3)n[nH]1	·	1	-3.4	84.0*	·	1.9
Cc1ccsc1/C=C1\SC(=S)N(CC2CCCO2)C1=O (stereo unspecified)	·	1	-1.5	0.5	·	2.1
CN(C)Cc1c(O)c(Cl)cc2c3c(c(=O)oc12)CCCC3	-13.1	1	0.6	-14.7	30.3*	-2.4
SMILES	BB579 growth dn	TNAP act hi DEA	TNAP inh hi DEA	TNAP inh no acc	Yeast life ext	RAM network inh
CC(=O)N1CCN(CC(=O)Nc2c(Cl)ccc(C)c2Cl)CC1	·	1	-2.6	-13.6	·	0.6
NC(=O)C1CCN(CCC(=O)Nc2ccc3c(c2)CCC3)CC1	-43.4	1	-1.2	-9.5	·	2.2
FC(F)(F)c1cc(-c2ccco2)nc2ncnn12	-31.4	1	1.4	-2.5	-0.2	0.4
COC(=O)c1ccc(OC(=O)CCN2c3ccccc3Sc3ccccc32)cc1	-19.4	1	1.6	-4.7	4.7	10.9*
COc1cc2cc(CN(Cc3cccs3)C(=S)Nc3cccc(C)c3)c(=O)[nH]c2cc1OC	-33.0	1	-1.6	-18.1	6.9	8.9*
CCOC(=O)c1sc2ccccc2c1OC(=O)c1ccc(C)cc1	-31.6	1	2.7	-7.8	4.3	8.7*
COc1ccc(/C(O)=C/C(=O)C(=O)Nc2c(C)n(C)n(-c3ccccc3)c2=O)cc1	-34.3	1	-3.8	-14.4	72.6*	0.1
COCCN=c1scc(-c2ccco2)n1/N=C/c1ccc(O)c(O)c1O	·	0.9	12.4	18.8	·	2.8
COc1ccccc1-n1nnnc1SCc1cc2c(cc1Br)OCO2	-62.5	1.1	-5.5	-7.0	5.6	9.5*
Cc1ccc(NC(=O)CN(C)CC(=O)Nc2c(C)cccc2C)c(Br)c1	-3.8	1	2.8	-2.2	-8.9	1.5
CC(C)CC(=O)OCC(=O)Nc1ccccc1Sc1ccccc1	-18.7	1.1	-9.0	-10.4	2.8	1.3
CC(C)CNC(=S)NC1CC2CCCC(C1)N2Cc1ccco1 (stereo unspecified)	-49.8	1	-2.9	-7.9	-21.5	0.0
Cc1c(NC(=O)C(=O)/C=C(/O)c2ccccc2)c(=O)n(-c2ccccc2)n1C	-18.3	1	-0.5	4.5	67.1*	0.2
O=C(c1ccco1)N(CCC(c1ccccc1)c1ccco1)Cc1ccco1 (stereo unspecified)	-71.5	1	-1.2	-6.8	-17.5	8.8*
Cn1cccc1C(=O)OCC(=O)Nc1ccc2c(c1)OCO2	·	1	-1.8	-13.4	·	-0.5
COc1ccc2cc(CN(CC3CCCO3)C(=S)Nc3ccccc3)c(=O)[nH]c2c1 (stereo unspecified)	·	1.1	-5.0	-3.9	·	3.8
N#CCc1nn(-c2ccc(F)cc2)c(N)c1C#N	·	1	-1.9	-24.7	·	0.2
O=C(CNC(=O)c1ccc(S(=O)(=O)N2CCCC2)cc1)N/N=C/c1ccc(Cl)cc1Cl	-5.3	1	-1.4	-20.1	-1.4	2.7
COc1cc(NC2c3ccccc3C(=O)N2c2ccc(C)cn2)cc(OC)c1OC (stereo unspecified)	-37.8	1.1	-6.4	-6.6	26.6*	0.6
Cc1ccc(N/C(C(Cl)=C(Cl)Cl)=C(/Cl)[N+](=O)[O-])c(C)c1	-57.3	1	0.9	-7.8	48.2*	9.4*

From PubChem BioAssay
